In ChEMBL document CHEMBL1136468, “B-ring unsaturated estrogens: biological evaluation of 17alpha-Dihydroequilein and novel B-Nor-6-thiaequilenins as tissue selective estrogens” (Bioorg Med Chem Lett, 2003):
pKi: −log10 of the molar value.

Columns and labels:
Estrogen receptor beta = Estrogen receptor beta (Homo sapiens, UniProt Q92731); experiment: Binding affinity against human estrogen receptor beta
Outline: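 Competitive binding to human ERβ, reported as Ki (nM). Compounds generally run in duplicate; minimum significant ratio for the binding assay is 2-fold.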

Estrogen receptor = target: T1, Estrogen receptor (Homo sapiens, UniProt P03372); experiment: Binding affinity against human estrogen receptor alpha
T1 sequence (P03372 whole entry): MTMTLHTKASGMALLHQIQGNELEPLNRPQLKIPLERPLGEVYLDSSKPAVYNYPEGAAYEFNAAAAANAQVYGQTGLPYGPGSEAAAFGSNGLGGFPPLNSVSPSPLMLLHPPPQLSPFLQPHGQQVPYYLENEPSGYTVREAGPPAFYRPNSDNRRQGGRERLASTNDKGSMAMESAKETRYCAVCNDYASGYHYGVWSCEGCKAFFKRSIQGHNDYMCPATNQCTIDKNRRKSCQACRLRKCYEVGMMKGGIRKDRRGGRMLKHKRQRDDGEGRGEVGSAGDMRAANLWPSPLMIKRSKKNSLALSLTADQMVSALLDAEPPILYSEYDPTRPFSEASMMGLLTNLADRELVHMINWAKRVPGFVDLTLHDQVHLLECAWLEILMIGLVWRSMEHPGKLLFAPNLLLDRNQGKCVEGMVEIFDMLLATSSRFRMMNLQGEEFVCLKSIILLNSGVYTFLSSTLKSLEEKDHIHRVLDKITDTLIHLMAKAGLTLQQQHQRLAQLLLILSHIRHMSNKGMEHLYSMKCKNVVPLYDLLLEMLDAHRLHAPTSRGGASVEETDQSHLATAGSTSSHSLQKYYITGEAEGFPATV

Rattus norvegicus [1] = experiment: (§1) Percent decrease in serum cholesterol in ovariectomized (OVX) rats at 10 mg/kg dose; type: functional
Outline: (§2)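 Six-month-old ovariectomized rats were dosed orally for 5 weeks, and total serum cholesterol was measured against OVX controls. Groups were compared by one-way ANOVA with p < 0.05.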

Rattus norvegicus [2] = experiment: Bone density at proximal metaphysis of excised femur in ovariectomized (OVX) rats at 0.01 mg/kg dose; type: functional
Outline: (§3)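 Six-month-old ovariectomized rats were dosed orally for 5 weeks. Bone density was measured at the proximal metaphysis of the excised femur. Percent protection was calculated for each animal as (BMD test − BMD OVX)/(BMD sham − BMD OVX) × 100. Statistics used one-way ANOVA with p < 0.05.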

Rattus norvegicus [3] = experiment: Bone density at proximal metaphysis of excised femur in ovariectomized (OVX) rats at 1.00 mg/kg dose; type: functional; outline: as §3
Rattus norvegicus [4] = experiment: (§4) Percent decrease in serum cholesterol in ovariectomized (OVX) rats at 0.10 mg/kg dose; type: functional; conditions: dose 0.1 mg/kg; outline: as §2
Rattus norvegicus [5] = experiment: Bone density at proximal metaphysis of excised femur in ovariectomized (OVX) rats at 0.1 mg/kg dose; type: functional; outline: as §3
Rattus norvegicus [6] = species: Rattus norvegicus; experiment: Effective dose in rat; type: functional
Rattus norvegicus [7] = experiment: as §1; type: functional; set-up: scale not given: the % may be the effect or the level left; outline: as §2
Rattus norvegicus [8] = experiment: Bone density at proximal metaphysis of excised femur in ovariectomized (OVX) rats at 10.00 mg/kg dose; type: functional; outline: as §3
Rattus norvegicus [9] = experiment: as §4; set-up: scale not given: the % may be the effect or the level left; conditions: dose 0.1 mg/kg

Chain of Estrogen receptor beta (Q92731 whole entry): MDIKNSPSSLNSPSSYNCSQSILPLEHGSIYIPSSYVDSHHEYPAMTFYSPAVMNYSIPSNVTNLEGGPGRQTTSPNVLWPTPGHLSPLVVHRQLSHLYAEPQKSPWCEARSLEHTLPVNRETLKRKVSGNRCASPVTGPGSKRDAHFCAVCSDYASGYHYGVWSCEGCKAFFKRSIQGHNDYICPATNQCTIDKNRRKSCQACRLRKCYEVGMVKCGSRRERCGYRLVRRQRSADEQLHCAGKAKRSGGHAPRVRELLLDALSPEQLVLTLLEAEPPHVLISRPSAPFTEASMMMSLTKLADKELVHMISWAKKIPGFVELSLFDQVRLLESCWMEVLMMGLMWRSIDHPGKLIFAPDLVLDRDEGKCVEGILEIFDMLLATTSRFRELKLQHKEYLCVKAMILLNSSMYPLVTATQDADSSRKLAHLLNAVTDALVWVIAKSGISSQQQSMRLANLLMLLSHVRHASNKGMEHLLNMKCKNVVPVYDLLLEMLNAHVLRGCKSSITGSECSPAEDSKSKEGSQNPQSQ

pKi (Estrogen receptor beta)	pKi (Estrogen receptor)	Structure (SMILES)	further results
7.14	7.64	C[C@]12CCc3c(sc4cc(O)ccc34)[C@@H]1CC[C@H]2O	–
6.92	7.62	C[C@@]12CCc3c(sc4cc(O)ccc34)[C@@H]1CC[C@H]2O	–
7.77	7.89	C[C@@]12CCc3c(sc4cc(O)ccc34)[C@H]1CC[C@H]2O	–

More lines, now with the values behind:

Structure (SMILES)	pKi (Estrogen receptor beta)	pKi (Estrogen receptor)	further results
C[C@]12CCc3c(sc4cc(O)ccc34)[C@H]1CC[C@@H]2O	7.33	8.00	–
C[C@]12CCc3c(ccc4cc(O)ccc34)[C@@H]1CC[C@H]2O	7.62	–	Decrease (Rattus norvegicus [1]): 93.8%; Protection (Rattus norvegicus [2]): 6.1%; Protection (Rattus norvegicus [3]): 59.5%; Decrease (Rattus norvegicus [4]): 66.3%; Protection (Rattus norvegicus [5]): 26.5%; ED50 (Rattus norvegicus [6]): < 0.1 mg/kg; Activity (Rattus norvegicus [7]): 93.8%; Protection (Rattus norvegicus [8]): 119%
C[C@]12CCc3c(sc4cc(O)ccc34)[C@@H]1CC[C@@H]2O	7.96	8.40	–
C#C[C@]1(O)CC[C@H]2[C@@H]3CCc4cc(O)ccc4[C@H]3CC[C@@]21C [ETHINYL ESTRADIOL]	–	–	Decrease (Rattus norvegicus [4]): 83.3%; Activity (Rattus norvegicus [9]): 83.3%
